Screens: PubChem BioAssay, several laboratories
AP complement – alternative pathway complement inhibition, orthogonal assay; Human serum alternative complement pathway, LPS-coated ELISA, C3 deposition; tested in compound mixtures; inhibition, % at 5 µM; actives 0.08% (n = 62,000); AID 1235;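 active means inhibition above 30% in each of the two pooled mixtures holding the compound, so the lower value exceeds 30%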;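 further: 0% = serum in Mg-EGTA without compound and 100% = EDTA serum blank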
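Test system: human serum alternative complement pathway, C3 deposition on LPS-coated wells; also added: Plate-bound LPS; doses: 5 µM per compound in ten-compound mixtures; schedule: 1 h at 37 °C; detection: Anti-C3 ELISA, OD 450 nm; evaluation: percent inhibition of C3 deposition onto LPS; repeats: two pool placements per compound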
Ec RNAP inh – blocks E. coli RNA polymerase transcription; actives 0.2% (n = 62,000); AID 559; fluorescence transcription assay; inhibition, %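 (tested at 10 µM)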; P0A8V2; in the data active means inhibition above about 20%;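 further: 0% = enzyme without compound and 100% = no enzyme blank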
RORa activator – activates the human nuclear receptor RORA | P35398 | CHO-K1 Gal4-RORA LBD luciferase reporter, luminescence; percent increase over mock-subtracted basal signal | activation, % at 10 µM | actives 1.5% (n = 65,000);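 active means activation above the mean of all tested compounds plus 3 SD, cut at about 49% in these data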;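 further: 0% = DMSO-treated RORA cells and 100% = added signal equal to DMSO minus mock-transfected cells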
HePTP inh – blocks human HePTP tyrosine phosphatase; actives 0.64% (n = 110,000); inhibition, % at 20 µM; recombinant HePTP phosphatase activity, OD absorbance; AID 521; P35236; in the data active means inhibition above about 50%;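 further: plate controls were vehicle for no effect and reference inhibitor for full effect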
Target sequence (P35236 whole entry, looked up): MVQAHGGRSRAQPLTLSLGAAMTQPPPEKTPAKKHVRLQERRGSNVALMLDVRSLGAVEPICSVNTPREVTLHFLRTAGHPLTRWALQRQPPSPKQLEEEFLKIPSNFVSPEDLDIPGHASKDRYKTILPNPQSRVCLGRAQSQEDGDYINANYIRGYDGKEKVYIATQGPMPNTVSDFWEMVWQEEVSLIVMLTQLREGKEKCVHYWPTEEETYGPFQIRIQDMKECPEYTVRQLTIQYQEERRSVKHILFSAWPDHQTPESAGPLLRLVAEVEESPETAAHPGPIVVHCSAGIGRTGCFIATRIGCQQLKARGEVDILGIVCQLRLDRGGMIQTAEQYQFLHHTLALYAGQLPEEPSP
SF1 activator – SF-1 (human) activation; CHO-K1 Gal4-SF-1 LBD luciferase reporter; % increase over DMSO SF-1-specific signal; activation, % at 10 µM; actives 1.9% (n = 65,000);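 active means activation above the mean activation of all tested compounds plus 3 SD, cut at about 50% in these data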
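Assay system: CHO-K1 cells co-transfected with Gal4 DBD–human SF-1 LBD, 5xGal4 luciferase reporter / Input: 4,000 cells per well / Incubation: 20 h compound exposure at 37 °C after 1 h cell settling / Detection: SteadyLite luciferase luminescence / Control set: DMSO negative control and −SF1 background wells / Replication: one test per compound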
MMP13 inh – MMP13 (human) collagenase inhibition; MMP-13 fTHP FRET cleavage, Mca fluorescence; P45452; inhibition, % at 4 µM; actives 0.07% (n = 65,000);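 active means inhibition above the mean of compound-free control plate wells plus 3 SD, cut at about 14% in these data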;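 further: 0% = DMSO wells and 100% = wells with reference MMP-13 inhibitor after basal subtraction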
Starred values were filed as active, the others as inactive; nt = no result shown. A selection: hits, their analogues and other compounds. The true share with any hit is near 2.4%.

SMILES	AP complement	Ec RNAP inh	RORa activator	HePTP inh	SF1 activator	MMP13 inh
Fc1ccc(-c2nc(Cc3ccccc3Cl)no2)cc1	nt	nt	nt	2.5	nt	nt
O=C(Nc1ccccc1C(=O)O)c1ccc(Cl)c(Cl)c1	nt	nt	nt	-6.3	nt	nt
Cc1ccc(C(=O)Nc2ncc(Cc3ccc(F)cc3)s2)o1	18.5	-4.6	16.5	10.9	119.2*	-1.3
O=C1NC(=Nc2ccc(O)cc2)S/C1=C\c1ccc([N+](=O)[O-])cc1	nt	nt	nt	93.1*	nt	nt
CC(=O)C1=C(c2ccccc2)C(=O)c2ccccc2C1=O	nt	nt	nt	8.4	nt	nt
Cc1cc(SCc2ccccc2)n2ncnc2n1	nt	nt	nt	-7.9	nt	nt
COc1cccc(N2CCN(C(=O)c3ccc4nc(N5CCCCC5)sc4c3)CC2)c1	3.3	8.3	77.8*	3.7	89.0*	1.9
O=C1NC(=S)S/C1=C/c1ccc(OCc2ccc(F)cc2)c(Br)c1	nt	nt	nt	13.7	nt	nt
O=C1c2ccccc2C(=O)c2c1cccc2S(=O)(=O)Nc1ccc(Cl)cc1	nt	nt	nt	-1.8	nt	nt
O=C(N=Nc1c(O)[nH]c2ccc([N+](=O)[O-])cc12)c1ccc2c(c1)OCO2	nt	nt	nt	102.1*	nt	nt
Cn1c(-c2ccc3ccccc3n2)nc2cnccc21	8.3	5.4	54.6*	-4.7	64.7*	-7.5
COc1ccc(Cl)cc1C(=O)NCc1ccco1	nt	nt	nt	5.7	nt	nt
COc1ccc(C2/C(=C(\O)c3ccc(Cl)cc3)C(=O)C(=O)N2c2cccnc2)cc1 (configuration not stated)	nt	nt	nt	-3.3	nt	nt
COc1ccc(-c2nc3c(Br)c(N)c(Br)cc3o2)cc1	nt	2.7	5.5	4.5	73.0*	-1.2
CCCn1cnc2cc(NCc3cccc(OC)c3O)ccc21	3.2	0.6	-0.9	6.3	2.2	-9.6
C/C(NC(=O)c1ccccc1)=C1/C(=O)CC2C1C2(C)C (configuration not stated)	26.2	-1.2	68.1*	3.7	30.1	1.6
Fc1ccc(-c2nc3nc4ccccc4nc3n2Cc2ccco2)cc1	-4.0	-0.8	44.9	4.7	37.1	-18.3
O=C(NCCc1ccccc1)c1cc2nc(-c3ccc([N+](=O)[O-])cc3)cc(C(F)(F)F)n2n1	nt	nt	nt	-5.9	nt	nt
CC1(C)Cc2c(sc3ncnc(NCc4ccccc4)c23)CO1	nt	nt	nt	105.1*	nt	nt
c1ccc(-c2nnc(-c3ccccn3)nn2)nc1	7.0	24.5*	39.6	1.4	47.5	-1.1
CCOc1ccc(/C=C\C(C)=N\O)cc1	3.1	7.2	72.3*	-5.2	6.4	2.3
CCOC(=O)CSc1nc2cc(C)cc(C)c2cc1C#N	-2.0	7.7	17.2	-4.6	33.1	1.8
Cc1ccc(C(=O)NCCn2cc(SCC(=O)Nc3cc(C)on3)c3ccccc32)cc1	32.4*	2.7	0.5	4.1	-32.6	-0.3
COC(=O)c1ccc2c(c1)C1C=CCC1C(c1ccc([N+](=O)[O-])cc1)N2 (configuration not stated)	nt	nt	nt	9.6	nt	nt
Nc1n[nH]c(N)c1N=Nc1ccc(F)cc1	nt	nt	nt	3.9	nt	nt
SMILES	AP complement	Ec RNAP inh	RORa activator	HePTP inh	SF1 activator	MMP13 inh
CCOc1ccc2cc(C#N)c(SCC(=O)N3CCOCC3)nc2c1	5.6	9.8	56.2*	9.0	20.9	-23.4
Cc1ccc(-n2cc3c(=O)n(C)c(=O)n(C)c3c2)cc1C	15.7	7.5	-8.4	0.1	14.1	-0.1
O=C(/C=C/c1ccco1)Nc1cc(Cl)cc(Cl)c1	nt	nt	nt	38.6	nt	nt
COc1nc(C)ccc1-c1noc(-c2ccccn2)n1	-8.8	-10.1	61.2*	-4.0	21.8	3.1
CC(=O)Nc1nc2cc3c(cc2s1)OCO3	4.9	6.5	71.8*	-8.4	38.7	5.1
CC(=O)Nc1ccc(NS(=O)(=O)c2cccc3c2C(=O)c2ccccc2C3=O)cc1	nt	nt	nt	102.4*	nt	nt
O=C(CNC(=O)c1ccccc1C(=O)O)c1ccccc1	6.6	5.0	28.7	11.3	55.6*	-2.1
Cc1cccnc1Nc1nc(-c2ccc(O)cc2O)cs1	-16.7	12.3	-9.7	11.5	51.4*	-0.3
CC(C)OC(=O)c1ccc(NC(=O)C2C3CC4OC(=O)C2C4C3)cc1 (configuration not stated)	-2.5	3.6	30.2	-1.1	56.4*	2.6
Nc1nc(CSc2ncn(-c3ccccc3)n2)cs1	13.7	-2.7	43.9	5.5	59.4*	5.0
CN(C)CCC(=O)c1cccs1	nt	nt	nt	11.3	nt	nt
O=C(CSc1nccn1Cc1ccccc1)Nc1nccs1	8.1	7.6	57.1*	4.5	13.6	-3.9
Cc1ccc(C=C2C(=O)NC(=S)N(c3ccccc3Cl)C2=O)o1	nt	nt	nt	65.1*	nt	nt
COc1cccc(NC(=O)COc2ccccc2C(N)=O)c1	-6.1	1.7	14.9	1.4	62.1*	1.1
CCc1ccc(NC(=O)c2noc3c2CCCCC3)cc1	2.6	8.9	67.2*	7.2	67.2*	-5.3
O=c1oc2ccc3ccccc3c2cc1-c1nnc(-c2ccccc2)o1	8.5	-8.9	43.3	-4.7	47.1	-52.3
O=C(NC1CCCCC1)c1cc2nc3c(c(C(F)(F)F)n2n1)CCCC3	-10.7	9.3	33.7	0.4	50.4*	3.1
CS(=O)(=O)c1ccc2nc(NC(=O)c3ccco3)sc2c1	6.0	9.6	65.5*	-0.8	74.4*	-3.4
Cc1ccccc1OCCCn1ccnc1	nt	nt	nt	-18.7	nt	nt
O=C(NCc1ccccn1)C(=O)N/N=C/c1ccccc1C(F)(F)F	nt	nt	nt	11.9	nt	nt
O=C(Nc1ccc(Cl)cc1)N1CC=CCC1	0.8	nt	51.5*	6.9	20.2	0.8
Cc1cccc(N2C(=O)/C(=C/c3ccccc3C(=O)O)SC2=S)c1C	nt	nt	nt	5.4	nt	nt
COCCNC(=O)c1cc2sc3ccccc3c2s1	1.0	6.8	61.1*	7.4	50.5*	-20.0
Cc1cc(NC(=O)CSc2cn(CCNC(=O)c3ccccc3)c3ccccc23)no1	13.2	2.6	5.7	-4.3	-5.0	1.8
Clc1cccc2sc(N3CCOCC3)nc12	15.5	3.6	0.9	2.6	35.5	2.1
SMILES	AP complement	Ec RNAP inh	RORa activator	HePTP inh	SF1 activator	MMP13 inh
Cc1cc(NC(=O)/C=C/c2ccccc2Cl)ccc1Br	nt	nt	nt	-1.1	nt	nt
O=C(Nc1ccc(-c2nc3ccccc3s2)c(O)c1)c1ccc2c(c1)OCCO2	nt	nt	nt	67.9*	nt	nt
COc1ccc(OCC(=O)Nc2cccc(OC)c2)cc1	17.2	6.7	29.6	1.9	-20.7	1.5
Cc1ccc2nc(C(O)C(O)c3nc4ccc(C)cc4[nH]3)[nH]c2c1 (configuration not stated)	10.6	1.1	22.6	5.5	51.0*	2.8
CCOC(=O)C(C#N)C1(c2ccc(OC)cc2)CCOC(C)(CC)C1 (configuration not stated)	nt	nt	nt	4.9	nt	nt
Cc1ccc(-c2nnc(-c3ccccc3)o2)cc1Br	nt	-0.7	8.3	10.6	42.8	-0.5
COc1cc2cc3c(N)c(C(=O)NCc4ccco4)sc3nc2cc1OC	-6.4	1.0	80.4*	-1.8	43.7	0.5
CCOc1ccc(C(=O)Nc2ccccc2OC)cc1[N+](=O)[O-]	nt	nt	nt	-20.5	nt	nt
CCCc1cc(=O)n2[nH]c(-c3ccc(C)cc3)cc2n1	6.2	5.6	78.9*	1.6	25.7	-22.6
